Assay results: article PMC9328817 (Journal of Food and Drug Analysis, 2016)
Where a SMILES comes first, the peptide text is derived from it.

Legend:
HepG2 cells = assay: MTT viability assay; type: cell-based; settings: for Inhibitory effect on the growth of HepG2 cancer cells (in words): 0-1 mg/mL; for Growth inhibition of HepG2 cells: highest concentration tested 1 mg/mL, 24, 48 and 72 hours
In short: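 HepG2 cells were grown in DMEM with 10% FBS, L-glutamine and 1% penicillin/streptomycin at 37°C, humidified, 5% CO2, and treated in log phase at 80% confluence. After seeding and 24 h incubation, cells received peptides at 0–1 mg/mL for 24, 48 or 72 h. MTT was added (4 h, dark, 37°C), DMSO was added, and A570 was read against untreated cells.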

cancer cell growth = settings: cited from earlier work

| Molecule | Inhibitory effect on the growth of HepG2 cancer cells (in words) (HepG2 cells) | Growth inhibition of HepG2 cells (HepG2 cells) | Reduction of cancer cell growth (cancer cell growth) [%] |
| --- | --- | --- | --- |
| CC(C)C[C@H](NC(=O)[C@H](CCC(N)=O)NC(=O)[C@H](CC(=O)O)NC(=O)[C@H](CCC(N)=O)NC(=O)[C@H](CCC(N)=O)NC(=O)[C@H](CCC(=O)O)NC(=O)[C@H](CC(=O)O)NC(=O)[C@H](CCC(=O)O)NC(=O)[C@@H](NC(=O)[C@H](CCC(N)=O)NC(=O)[C@H](CCC(N)=O)NC(=O)[C@H](CCC(N)=O)NC(=O)[C@H](CCC(=O)O)NC(=O)[C@H](CCC(=O)O)NC(=O)[C@@H](N)CC(C)C)[C@@H](C)O)C(=O)O [LL-15] (H-LEEQQQTEDEQQDQL-OH) | no significant inhibitory effects | about 20% | – |
| CC(C)C[C@H](NC(=O)CNC(=O)[C@@H](N)CCCNC(=N)N)C(=O)N[C@@H](Cc1c[nH]cn1)C(=O)N1CCC[C@H]1C(=O)N[C@H](C(=O)N1CCC[C@H]1C(=O)N[C@@H](CCC(N)=O)C(=O)O)C(C)C [RQ-8] (H-RGLHPVPQ-OH) | no significant inhibitory effects | about 20% | – |
| CC(C)C[C@H](NC(=O)[C@H](CCCNC(=N)N)NC(=O)[C@H](Cc1c[nH]cn1)NC(=O)[C@H](CC(C)C)NC(=O)[C@H](CCC(=O)O)NC(=O)[C@H](CCC(=O)O)NC(=O)[C@H](CC(C)C)NC(=O)[C@@H](N)Cc1ccc(O)cc1)C(=O)N[C@@H](CC(N)=O)C(=O)N[C@@H](C)C(=O)NCC(=O)N[C@@H](Cc1ccc(O)cc1)C(=O)O [YY-11] (H-YLEELHRLNAGY-OH) | no significant inhibitory effects | about 20% | – |
| lactoferrin: iron-binding multifunctional protein in camel milk (protein, UniProt Q9TUM0 20-708, looked up) Lactotransferrin: ASKKSVRWCTTSPAESSKCAQWQRRMKKVRGPSVTCVKKTSRFECIQAISTEKADAVTLDGGLVYDAGLDPYKLRPIAAEVYGTENNPQTHYYAVAIAKKGTNFQLNQLQGLKSCHTGLGRSAGWNIPMGLLRPFLDWTGPPEPLQKAVAKFFSASCVPCVDGKEYPNLCQLCAGTGENKCACSSQEPYFGYSGAFKCLQDGAGDVAFVKDSTVFESLPAKADRDQYELLCPNNTRKPVDAFQECHLARVPSHAVVARSVNGKEDLIWKLLVKAQEKFGRGKPSGFQLFGSPAGQKDLLFKDSALGLLRISSKIDSGLYLGSNYITAIRGLRETAAEVELRRAQVVWCAVGSDEQLKCQEWSRQSNQSVVCATASTTEDCIALVLKGEADALSLDGGYIYIAGKCGLVPVLAESQQSPESSGLDCVHRPVKGYLAVAVVRKANDKITWNSLRGKKSCHTAVDRTAGWNIPMGLLSKNTDSCRFDEFLSQSCAPGSDPRSKLCALCAGNEEGQNKCVPNSSERYYGYTGAFRCLAENVGDVAFVKDVTVLDNTDGKNTEQWAKDLKLGDFELLCLNGTRKPVTEAESCHLAVAPNHAVVSRIDKVAHLEQVLLRQQAHFGRNGRDCPGKFCLFQSKTKNLLFNDNTECLAKLQGKTTYEEYLGPQYVTAIAKLRRCSTSPLLEACAFLMR | – | – | 56 |
